Test results reported in ChEMBL document CHEMBL1777764, “Synthesis and evaluation of 1-(1H-indol-3-yl)ethanamine derivatives as new antibacterial agents” (Bioorg Med Chem, 2011).
Converted amounts (≈) assume the structure as drawn.

Columns and labels:
Staphylococcus aureus [1] = assay: Antibacterial activity against Staphylococcus aureus ATCC 6538 after 18 hrs by broth microdilution method; format: functional; details: ATCC 6538, 18 h
Method in brief: (§1)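 MIC by broth microdilution per ISO 20776-1:2006 and CLSI M07-A8. Inoculum 10^6 cfu/ml in Mueller-Hinton broth with compound serially diluted, final concentrations 2 to 128 ug/ml, duplicate rows, no-drug growth control. Incubation 18 h at 37 °C. MIC taken as lowest concentration giving complete inhibition of visible growth. Each compound tested at least twice.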

Streptococcus pyogenes = assay: Antibacterial activity against Streptococcus pyogenes CIP 104226 after 18 hrs by broth microdilution method; format: functional; details: CIP 104226, 18 h
Method in brief: (§2)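 Broth microdilution following ISO 20776-1:2006 and CLSI M07-A8, in Mueller-Hinton broth. Inoculum was 10^6 cfu/ml, with compound serial dilutions spanning 2 to 128 ug/ml and a compound-free growth control well. Plates were incubated 18 h at 37 °C. MIC was the lowest concentration giving complete inhibition of visible growth. Each compound was tested at least twice.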

Staphylococcus aureus [2] = assay: Antibacterial activity against Staphylococcus aureus ATCC 9144 after 18 hrs by broth microdilution method; format: functional; details: ATCC 9144, 18 h; method in brief: as §1
Escherichia coli = assay: Antibacterial activity against Escherichia coli ATCC 25922 after 18 hrs by broth microdilution method; format: functional; details: ATCC 25922, 18 h; method in brief: as §2
Streptococcus agalactiae = assay: Antibacterial activity against Streptococcus agalactiae ATCC 12400 after 18 hrs by broth microdilution method; format: functional; details: ATCC 12400, 18 h; method in brief: as §2
Enterococcus faecalis = assay: Antibacterial activity against Enterococcus faecalis ATCC 29212 after 18 hrs by broth microdilution method; format: functional; details: ATCC 29212, 18 h; method in brief: as §2
Staphylococcus aureus [3] = assay: Antibacterial activity against Staphylococcus aureus ATCC 25923 after 18 hrs by broth microdilution method; format: functional; details: ATCC 25923, 18 h; method in brief: as §1
Staphylococcus aureus [4] = assay: Antibacterial activity against Staphylococcus aureus ATCC 29213 after 18 hrs by broth microdilution method; format: functional; details: ATCC 29213, 18 h; method in brief: as §1
Enterococcus faecium = assay: Antibacterial activity against Enterococcus faecium CIP 54.32 after 18 hrs by broth microdilution method; format: functional; details: CIP 54.32, 18 h; method in brief: as §2
Staphylococcus aureus [5] = assay: Antibacterial activity against Staphylococcus aureus CIP 65.6 after 18 hrs by broth microdilution method; format: functional; details: CIP 65.6, 18 h; method in brief: as §1
[6] = tested on: Staphylococcus epidermidis; assay: Antibacterial activity against Staphylococcus epidermidis ATCC 12228 after 18 hrs by broth microdilution method; format: functional; details: ATCC 12228, 18 h; method in brief: as §1
[7] = tested on: Staphylococcus epidermidis; assay: Antibacterial activity against Staphylococcus epidermidis CIP 103627 after 18 hrs by broth microdilution method; format: functional; details: CIP 103627, 18 h; method in brief: as §1
[8] = tested on: Staphylococcus epidermidis; assay: Antibacterial activity against Staphylococcus epidermidis CIP 81.55 after 18 hrs by broth microdilution method; format: functional; details: CIP 81.55, 18 h; method in brief: as §1
Haemophilus influenzae = assay: Antibacterial activity against Haemophilus influenzae ATCC 49766 after 18 hrs by broth microdilution method; format: functional; details: ATCC 49766, 18 h
Method in brief: as §2, with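 “broth […].” for “broth.”, “read after” for “incubated”, “with no” for “giving complete inhibition of”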

Staphylococcus aureus [9] = assay: Antibacterial activity against vancomycin intermediate Staphylococcus aureus […] after 18 hrs by broth microdilution method; format: functional; method in brief: as §2
Streptococcus mitis = assay: Antibacterial activity against Streptococcus mitis CIP 103335 after 18 hrs by broth microdilution method; format: functional; details: CIP 103335, 18 h
Method in brief: as §2, with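 “broth […].” for “broth.”, “read after” for “incubated”, “with no” for “giving complete inhibition of”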

Staphylococcus aureus [10] = assay: Antibacterial activity against Staphylococcus aureus CIP 103428 after 18 hrs by broth microdilution method; format: functional; details: CIP 103428, 18 h; method in brief: as §1
MRC5 [11] = assay: Cytotoxicity against human MRC5 cells at 10 uM; format: cell-based; details: mrc5, 10 µM
Enterobacter cloacae = assay: microbe, parasite or virus in culture; details: ATCC 13047, 18 h
MRC5 [12] = assay: Cytotoxicity against human MRC5 cells at 1 uM; format: cell-based; details: mrc5, 1 µM
Streptococcus pneumoniae [13] = assay: Antibacterial activity against Streptococcus pneumoniae ATCC 6303 after 18 hrs by broth microdilution method; format: functional; details: ATCC 6303, 18 h
Method in brief: (§3)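 MIC by broth microdilution per ISO 20776-1:2006 and CLSI M07-A8. Inoculum 10^6 cfu/ml in Mueller-Hinton broth […]. Compound serially diluted, final 2 to 128 ug/ml, duplicate rows, no-drug growth control. Read after 18 h at 37 °C as lowest concentration fully inhibiting visible growth. At least two experiments.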

HCT-116 [14] = assay: Cytotoxicity against human HCT116 cells at 1 uM; format: cell-based; details: hct-116, 1 µM
Serratia marcescens = assay: microbe, parasite or virus in culture; details: CIP 103551, 18 h
Streptococcus pneumoniae [15] = assay: Antibacterial activity against Streptococcus pneumoniae ATCC 49619 after 18 hrs by broth microdilution method; format: functional; details: ATCC 49619, 18 h; method in brief: as §3
Staphylococcus aureus [16] = assay: Antibacterial activity against methicillin-resistant Staphylococcus aureus CIP 65.25 after 18 hrs by broth microdilution method; format: functional; details: CIP 65.25, 18 h; method in brief: as §2
Pseudomonas aeruginosa = assay: microbe, parasite or virus in culture; details: CIP 5933, 18 h
HCT-116 [17] = assay: Cytotoxicity against human HCT116 cells at 10 uM; format: cell-based; details: hct-116, 10 µM
Klebsiella pneumoniae = assay: microbe, parasite or virus in culture; details: ATCC 35657, 18 h
Staphylococcus aureus [18] = assay: Antibacterial activity against methicillin-resistant Staphylococcus aureus ATCC 33592 after 18 hrs by broth microdilution method; format: functional; details: ATCC 33592, 18 h; method in brief: as §2
KB [19] = assay: Cytotoxicity against human KB cells at 10 uM; format: cell-based
Acinetobacter baumannii = assay: microbe, parasite or virus in culture; details: ATCC 19606 = CIP 70.34 = JCM 6841, 18 h
KB [20] = assay: Cytotoxicity against human KB cells at 1 uM; format: cell-based

SMILES: O=C(O)c1cn(C2CC2)c2cc(N3CCNCC3)c(F)cc2c1=O [CIPROFLOXACIN]
- MIC (Staphylococcus aureus [1]): 0.5 µg/mL (≈ 1.51 µM)
- MIC (Streptococcus pyogenes): 0.25 µg/mL (≈ 0.754 µM)
- MIC (Staphylococcus aureus [2]): 0.5 µg/mL (≈ 1.51 µM)
- MIC (Escherichia coli): 0.064 µg/mL (≈ 0.193 µM)
- MIC (Streptococcus agalactiae): 0.25 µg/mL (≈ 0.754 µM)
- MIC (Enterococcus faecalis): 1 µg/mL (≈ 3.02 µM)
- MIC (Staphylococcus aureus [3]): 0.5 µg/mL (≈ 1.51 µM)
- MIC (Staphylococcus aureus [4]): 0.5 µg/mL (≈ 1.51 µM)
- MIC (Enterococcus faecium): 1 µg/mL (≈ 3.02 µM)
- MIC (Staphylococcus aureus [5]): 0.5 µg/mL (≈ 1.51 µM)
- MIC [6]: 0.25 µg/mL (≈ 0.754 µM)
- MIC [7]: 0.25 µg/mL (≈ 0.754 µM)
- MIC [8]: 0.25 µg/mL (≈ 0.754 µM)
- MIC (Haemophilus influenzae): 0.5 µg/mL (≈ 1.51 µM)
- MIC (Staphylococcus aureus [9]): 32 µg/mL (≈ 96.6 µM)
- MIC (Streptococcus mitis): 0.25 µg/mL (≈ 0.754 µM)
- MIC (Staphylococcus aureus [10]): 0.5 µg/mL (≈ 1.51 µM)

SMILES: Cl.Cl.NCC(NO)c1c[nH]c2ccccc12 (centres undefined)
- MIC (Staphylococcus aureus [1]): 32 µg/mL
- Activity (MRC5 [11]): Non-toxic
- MIC (Streptococcus pyogenes): > 128 µg/mL
- MIC (Staphylococcus aureus [2]): 32 µg/mL
- MIC (Enterobacter cloacae): > 128 µg/mL
- MIC (Escherichia coli): > 128 µg/mL
- Activity (MRC5 [12]): Non-toxic
- MIC (Streptococcus agalactiae): > 128 µg/mL
- MIC (Enterococcus faecalis): > 128 µg/mL
- MIC (Streptococcus pneumoniae [13]): > 128 µg/mL
- MIC (Staphylococcus aureus [3]): 32 µg/mL
- MIC (Staphylococcus aureus [4]): 32 µg/mL
- MIC (Enterococcus faecium): > 128 µg/mL
- Activity (HCT-116 [14]): Non-toxic
- MIC (Staphylococcus aureus [5]): 32 µg/mL
- MIC [6]: 32 µg/mL
- MIC [7]: 32 µg/mL
- MIC (Serratia marcescens): > 128 µg/mL
- MIC [8]: 32 µg/mL
- MIC (Haemophilus influenzae): > 128 µg/mL
- MIC (Streptococcus pneumoniae [15]): > 128 µg/mL
- MIC (Staphylococcus aureus [9]): 32 µg/mL
- MIC (Staphylococcus aureus [16]): 64 µg/mL
- MIC (Streptococcus mitis): > 128 µg/mL
- MIC (Pseudomonas aeruginosa): > 128 µg/mL
- Activity (HCT-116 [17]): Non-toxic
- MIC (Staphylococcus aureus [10]): 32 µg/mL
- MIC (Klebsiella pneumoniae): > 128 µg/mL
- MIC (Staphylococcus aureus [18]): 64 µg/mL
- Activity (KB [19]): Non-toxic
- MIC (Acinetobacter baumannii): > 128 µg/mL
- Activity (KB [20]): Non-toxic

SMILES: CO/N=C(\C(=O)N[C@@H]1C(=O)N2C(C(=O)O)=C(COC(C)=O)CS[C@H]12)c1csc(N)n1 [CEFOTAXIME]
- MIC (Streptococcus pyogenes): 0.016 µg/mL (≈ 0.0351 µM)
- MIC (Streptococcus agalactiae): 0.016 µg/mL (≈ 0.0351 µM)
- MIC (Enterococcus faecalis): 0.5 µg/mL (≈ 1.1 µM)
- MIC (Streptococcus pneumoniae [13]): 0.125 µg/mL (≈ 0.274 µM)
- MIC (Enterococcus faecium): 0.5 µg/mL (≈ 1.1 µM)
- MIC (Haemophilus influenzae): 0.032 µg/mL (≈ 0.0703 µM)
- MIC (Streptococcus pneumoniae [15]): 0.125 µg/mL (≈ 0.274 µM)
- MIC (Streptococcus mitis): 0.016 µg/mL (≈ 0.0351 µM)

SMILES: Cl.Cl.Cl.NCC(NO)c1c[nH]c2ccc(Cl)cc12 (centres undefined)
- MIC (Staphylococcus aureus [1]): 16 µg/mL
- Activity (MRC5 [11]): Non-toxic
- MIC (Streptococcus pyogenes): 128 µg/mL
- MIC (Staphylococcus aureus [2]): 16 µg/mL
- MIC (Enterobacter cloacae): 128 µg/mL
- MIC (Escherichia coli): 64 µg/mL
- Activity (MRC5 [12]): Non-toxic
- MIC (Streptococcus agalactiae): 128 µg/mL
- MIC (Enterococcus faecalis): > 128 µg/mL
- MIC (Streptococcus pneumoniae [13]): 64 µg/mL
- MIC (Staphylococcus aureus [3]): 16 µg/mL
- MIC (Staphylococcus aureus [4]): 16 µg/mL
- MIC (Enterococcus faecium): > 128 µg/mL
- Activity (HCT-116 [14]): Non-toxic
- MIC (Staphylococcus aureus [5]): 16 µg/mL
- MIC [6]: 16 µg/mL
- MIC [7]: 16 µg/mL
- MIC (Serratia marcescens): 128 µg/mL
- MIC [8]: 16 µg/mL
- MIC (Haemophilus influenzae): 128 µg/mL
- MIC (Streptococcus pneumoniae [15]): 64 µg/mL
- MIC (Staphylococcus aureus [9]): 16 µg/mL
- MIC (Staphylococcus aureus [16]): 16 µg/mL
- MIC (Streptococcus mitis): 128 µg/mL
- MIC (Pseudomonas aeruginosa): 128 µg/mL
- Activity (HCT-116 [17]): Non-toxic
- MIC (Staphylococcus aureus [10]): 16 µg/mL
- MIC (Klebsiella pneumoniae): 128 µg/mL
- MIC (Staphylococcus aureus [18]): 16 µg/mL
- Activity (KB [19]): Non-toxic
- MIC (Acinetobacter baumannii): 128 µg/mL
- Activity (KB [20]): Non-toxic
